Published values of several laboratories.
Lines come from different studies, so protocols differ.
Target: Serine/threonine-protein kinase Chk1 (CHEK1, Homo sapiens, UniProt O14757)
Mode: inhibitor

| Structure (SMILES) | assay | system | setting | inhibition [%] |
| --- | --- | --- | --- | --- |
| CS(=O)(=O)Nc1cccc(-c2csc(NC(=O)CSc3nc4nccnc4c(=O)n3CCc3ccccc3)n2)c1 | enzyme activity |  | 10 µM | -3 |
| COc1cc2ncnc(Nc3ccc(Oc4ccccc4)cc3C)c2cc1OC | enzyme activity |  | 1 µM | 6 |
| CNc1cccc2cc(C(=O)Nc3ccc(C(=O)O)cc3)c(=O)[nH]c12 | enzyme activity |  | 10 µM | -1.6 |
| CN(C)C1CCN(CC#Cc2nn(C3CCCC3)c3nc(NCc4ccccc4)ncc23)C1 (centres unmarked) | enzyme activity, FRET |  | 1 µM | -5 |
| CCN1CCN(Cc2ccc(NC(=O)c3ccc(C)c(/C=C/c4cnc5[nH]ccc5c4OC)c3)cc2C(F)(F)F)CC1 | target engagement in cells, chemoproteomics | A-375 | 50 nM | -118 |
| CNC(=O)c1cc(Oc2ccc(NC(=O)Nc3ccc(Cl)c(C(F)(F)F)c3)cc2)ccn1 | enzyme activity |  | 0.3 µM | -5 |
| CSc1nc(C)c(-c2ccnc(Nc3ccc(N4CCOCC4)cc3)c2)[nH]1 | enzyme activity |  | 10 µM | 12.4 |
| C=CC(=O)Nc1cc(Nc2nccc(Nc3cc(Cl)c(F)cc3C(C)(C)O)n2)c(OC)cc1N1CC[C@@H](N(C)C)C1 | enzyme activity |  | 1 µM | 9 |
| CCCOc1ccc(/C=C2\SC(=O)NC2=O)cc1 | enzyme activity, mobility shift |  | 5 µM | -20 |
| CCN1CCN(Cc2ccc(NC(=O)c3ccc(C)c(Oc4ccnc5[nH]ccc45)c3)cc2C(F)(F)F)CC1 | target engagement in cells, chemoproteomics | A-375 | 50 nM | -156 |
| COc1cccc2c(NCc3ccccc3)nc(-n3c(N)nc4ccccc43)nc12 | target engagement in cells, chemoproteomics |  | 20 mM | -4.2 |
| CNCc1ccc(-c2cc(-c3nc(-c4ccc(S(=O)(=O)C(C)C)cc4)cnc3N)on2)cc1 | enzyme activity |  | 2 µM | 52 |
| Cc1ccc(Nc2nccc(N(C)c3ccc4c(C)n(C)nc4c3)n2)cc1S(N)(=O)=O | enzyme activity |  | 0.3 µM | 2 |
| c1ccc(CNc2nc(N3CCOc4ccccc43)nc3c2CCCC3)cc1 | target engagement in cells, chemoproteomics |  | 20 mM | -3.2 |
